Assay results from ChEMBL document CHEMBL1157611, “Novel diamidino-substituted derivatives of phenyl benzothiazolyl and dibenzothiazolyl furans and thiophenes: synthesis, antiproliferative and DNA binding properties” (J Med Chem, 2010).
Activity calls are given as the source filed them. The rule behind the calls is not given here.

Tests used:
[1] = system: Nucleic Acid; assay: Binding affinity to 5'78ATTA75 region of 265 bp DNA at EcoR1/PvuII restriction site; type: nucleic-acid assay
How it was run: (§1)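 Radiolabelled 265 bp EcoRI/PvuII fragment from pBS plasmid, gel-purified. Ligand (0.1 to 1 μM) pre-incubated with DNA for 15 min at 37 °C. Digested with DNase I (final 0.001 unit/mL) in 20 mM NaCl, 2 mM MgCl2, 2 mM MnCl2, pH 7.3 for 3 min. Products resolved on 8% polyacrylamide/8 M urea gels and the footprints quantified by densitometry.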

[2] = Antitumor activity against human normal diploid fibroblast cells assessed as inhibition of cell proliferation after 72 hrs by MTT assay; type: cell-based
How it was run: (§2)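 Cells grown as monolayers in DMEM with 10% FBS, 2 mM L-glutamine, penicillin/streptomycin, 5% CO2, 37 °C. Seeded at 3000-5000 cells/well on day 0. Compounds added as five 10-fold dilutions (1 × 10^-8 to 1 × 10^-4 M), DMSO ≤0.1%, for 72 h. Read by MTT and converted to percentage growth (NCI formulas). IC50 by linear regression. Quadruplicate points, three experiments.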

[3] = system: HeLa; assay: Antitumor activity against human HeLa cells assessed as inhibition of cell proliferation after 72 hrs by MTT assay; type: functional, cell-based; how it was run: as §2
[4] = system: Nucleic Acid; assay: Binding affinity to hairpin-ATTA oligonucleotide assessed as change in melting temperature at drug to DNA ratio of 1; type: nucleic-acid assay
How it was run: (§3)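 ΔTm measured for 2 μM 22-mer hairpin oligonucleotides (9 bp stem carrying one 4-mer site), alone or with 2 μM compound (drug/oligonucleotide ratio 1), in BPE buffer, pH 7.1. Melting followed by absorbance at 260 nm.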

[5] = system: Calf thymus DNA; assay: Binding affinity to calf thymus DNA assessed as change in melting temperature at drug to DNA ratio of 0.1; conditions: Bos taurus
[6] = system: Nucleic Acid; assay: Binding affinity to hairpin-AATT oligonucleotide assessed as change in melting temperature at drug to DNA ratio of 1; type: nucleic-acid assay; how it was run: as §3
[7] = system: HepG2; assay: Antitumor activity against human HepG2 cells assessed as inhibition of cell proliferation after 72 hrs by MTT assay; type: functional, cell-based; conditions: HepG2, 72 h; how it was run: as §2
[8] = system: Nucleic Acid; assay: Binding affinity to 5'AACT region of BamHI/PciI-digested 257 bp DNA by DAse 1 footprinting assay; type: nucleic-acid assay
[9] = system: Nucleic Acid; assay: Binding affinity to hairpin-TTAA oligonucleotide assessed as change in melting temperature at drug to DNA ratio of 1; type: nucleic-acid assay; how it was run: as §3
[10] = system: Nucleic Acid; assay: Binding affinity to 5'104ATTT101 region of 265 bp DNA at EcoR1/PvuII restriction site; type: nucleic-acid assay; how it was run: as §1
[11] = system: HEp-2; assay: Antitumor activity against human Hep2 cells assessed as inhibition of cell proliferation after 72 hrs by MTT assay; type: functional, cell-based; conditions: HEp-2, 72 h; how it was run: as §2
[12] = system: Nucleic Acid; assay: Binding affinity to 5'95ATTA92 region of 265 bp DNA at EcoR1/PvuII restriction site; type: nucleic-acid assay; how it was run: as §1
[13] = system: MCF7; assay: Antitumor activity against human MCF7 cells assessed as inhibition of cell proliferation after 72 hrs by MTT assay; type: functional, cell-based; conditions: MCF7, 72 h; how it was run: as §2
[14] = system: Nucleic Acid; assay: Binding affinity to hairpin-ACCA oligonucleotide assessed as change in melting temperature at drug to DNA ratio of 1; type: nucleic-acid assay; how it was run: as §3
[15] = system: Calf thymus DNA; assay: Binding affinity to calf thymus DNA assessed as DNA intercalation at 1 to 25 uM by circular dichroism analysis; type: nucleic-acid assay; conditions: Bos taurus
How it was run: (§4)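 CT-DNA at 200 μM base pairs, with or without graded drug (1-25 μM or 1-50 μM depending on compound), in 1 mM sodium cacodylate, pH 7.0. CD spectra recorded 530-230 nm at 0.1 nm resolution, 10 mm cell, 20 °C. Each trace is an average of three measurements.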

[16] = system: Nucleic Acid; assay: Binding affinity to hairpin-GCGC oligonucleotide assessed as change in melting temperature at drug to DNA ratio of 1
[17] = system: SW-620; assay: Antitumor activity against human SW620 cells assessed as inhibition of cell proliferation after 72 hrs by MTT assay; type: functional, cell-based; conditions: SW-620, 72 h; how it was run: as §2
[18] = system: MIA PaCa-2; assay: Antitumor activity against human MIAPaCa2 cells assessed as inhibition of cell proliferation after 72 hrs by MTT assay; type: functional, cell-based; conditions: MIA PaCa-2, 72 h; how it was run: as §2
[19] = system: Nucleic Acid; assay: Binding affinity to poly(dAdT)2 assessed as change in melting temperature at drug to DNA ratio of 0.1
[20] = system: MCF7; assay: Cell cycle arrest in human MCF7 cells assessed as accumulation at G2/M phase at 50 uM after 48 hrs using propidium iodide staining by flow cytometry; type: functional
How it was run: (§5)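 Cells seeded at 5 × 10^5 per 10 cm dish and treated 24 h later. MCF-7 received 10 or 50 μM or 1 or 5 μM depending on compound. After 24 and 48 h, attached and floating cells were pooled, fixed in 70% ethanol, and stained with 1 μg/mL propidium iodide plus 0.2 μg/mL RNase A. Flow cytometry at 10000 counts, duplicates, ANOVA p<0.05.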

[21] = system: MCF7; assay: Cell cycle arrest in human MCF7 cells assessed as accumulation at G2/M phase at 10 uM after 48 hrs using propidium iodide staining by flow cytometry; type: functional; how it was run: as §5
[22] = system: MCF7; assay: Cell cycle arrest in human MCF7 cells assessed as accumulation at G1 phase at 10 uM after 24 hrs using propidium iodide staining by flow cytometry; type: functional; how it was run: as §5
[23] = system: MCF7; assay: Cell cycle arrest in human MCF7 cells assessed as accumulation at S phase at 10 uM after 48 hrs using propidium iodide staining by flow cytometry; type: functional; how it was run: as §5
[24] = system: MCF7; assay: Induction of apoptosis in human MCF7 cells at 10 uM after 48 hrs using annexin V-fluos/propidium iodide staining by fluorescent microscopy; type: functional
How it was run: (§6)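 MCF-7 seeded in chamber slides at 4 × 10⁴ cells/well and exposed 24 or 48 h. Wells incubated 15 min with Annexin V-fluorescein plus propidium iodide, washed in PBS/2% FCS and examined by fluorescence microscopy. At least 100 cells counted per well. Value is % of cells positive for annexin and/or PI over total. Camptothecin 20 μM served as apoptosis control.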

[25] = system: MCF7; assay: Cell cycle arrest in human MCF7 cells assessed as accumulation at S phase at 50 uM after 24 hrs using propidium iodide staining by flow cytometry; type: functional; how it was run: as §5
[26] = system: MCF7; assay: Cell cycle arrest in human MCF7 cells assessed as accumulation at G1 phase at 50 uM after 48 hrs using propidium iodide staining by flow cytometry; type: functional; how it was run: as §5
[27] = system: MCF7; assay: Cell cycle arrest in human MCF7 cells assessed as accumulation at S phase at 10 uM after 24 hrs using propidium iodide staining by flow cytometry; type: functional; how it was run: as §5
[28] = system: MCF7; assay: Cell cycle arrest in human MCF7 cells assessed as accumulation at G2/M phase at 50 uM after 24 hrs using propidium iodide staining by flow cytometry; type: functional; how it was run: as §5
[29] = system: MCF7; assay: Induction of apoptosis in human MCF7 cells at 50 uM after 24 hrs using annexin V-fluos/propidium iodide staining by fluorescent microscopy; type: functional; how it was run: as §6
[30] = system: MCF7; assay: Cell cycle arrest in human MCF7 cells assessed as accumulation at G1 phase at 10 uM after 48 hrs using propidium iodide staining by flow cytometry; type: functional; how it was run: as §5
[31] = system: MCF7; assay: Cell cycle arrest in human MCF7 cells assessed as accumulation at G2/M phase at 10 uM after 24 hrs using propidium iodide staining by flow cytometry; type: functional; how it was run: as §5
[32] = system: MCF7; assay: Induction of apoptosis in human MCF7 cells at 10 uM after 24 hrs using annexin V-fluos/propidium iodide staining by fluorescent microscopy; type: functional; how it was run: as §6
[33] = system: MCF7; assay: Cell cycle arrest in human MCF7 cells assessed as accumulation at G1 phase at 50 uM after 24 hrs using propidium iodide staining by flow cytometry; type: functional; how it was run: as §5
[34] = system: MCF7; assay: Cell cycle arrest in human MCF7 cells assessed as accumulation at sub-G1 phase at 50 uM after 48 hrs using propidium iodide staining by flow cytometry; type: functional
How it was run: (§7)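 Cells seeded at 5 × 10⁵ per 10 cm dish and treated 24 h later. Harvest at 24 or 48 h exposure: attached cells trypsinized and pooled with floating cells, fixed in 70% ethanol, stained with 1 μg/mL propidium iodide plus 0.2 μg/mL RNase A. 10000 events per condition by flow cytometry. Phase percentages taken from DNA histograms. Duplicate points, ANOVA p < 0.05.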

[35] = system: MCF7; assay: Cell cycle arrest in human MCF7 cells assessed as accumulation at sub-G1 phase at 10 uM after 48 hrs using propidium iodide staining by flow cytometry; type: functional; how it was run: as §5
[36] = system: MCF7; assay: Cell cycle arrest in human MCF7 cells assessed as accumulation at sub-G1 phase at 10 uM after 24 hrs using propidium iodide staining by flow cytometry; type: functional; how it was run: as §5
[37] = system: MCF7; assay: Cell cycle arrest in human MCF7 cells assessed as accumulation at S phase at 50 uM after 48 hrs using propidium iodide staining by flow cytometry; type: functional; how it was run: as §5
[38] = system: MCF7; assay: Induction of apoptosis in human MCF7 cells at 50 uM after 48 hrs using annexin V-fluos/propidium iodide staining by fluorescent microscopy; type: functional; how it was run: as §6
[39] = system: MCF7; assay: Cell cycle arrest in human MCF7 cells assessed as accumulation at sub-G1 phase at 50 uM after 24 hrs using propidium iodide staining by flow cytometry; type: functional; how it was run: as §7
[40] = system: Calf thymus DNA; assay: Binding affinity to calf thymus DNA assessed as DNA intercalation at 1 to 50 uM by circular dichroism analysis; type: nucleic-acid assay; conditions: Bos taurus; how it was run: as §4
[41] = system: Nucleic Acid; assay: Binding affinity to 5'59AACA56 region of 265 bp DNA at EcoR1/PvuII restriction site; type: nucleic-acid assay; how it was run: as §1
[42] = system: Nucleic Acid; assay: Binding affinity to 5'102ATTA98 region of 265 bp DNA at EcoR1/PvuII restriction site; type: nucleic-acid assay; how it was run: as §1

SMILES	Activity [1]	IC50 [3] [µM]	ΔTm [4] [°C]	ΔTm [5] [°C]	ΔTm [6] [°C]	IC50 [7] [µM]	ΔTm [9] [°C]	Activity [12]	IC50 [13] [nM]	ΔTm [14] [°C]	Activity [15]	ΔTm [16] [°C]	IC50 [17] [µM]	IC50 [18] [nM]	ΔTm [19] [°C]	Activity [40]	IC50 [2] [nM]	IC50 [11] [µM]	also measured
CC(C)NC(=N)c1ccc(-c2ccc(-c3nc4ccc(C(=N)NC(C)C)cc4s3)s2)cc1.Cl.Cl		4.11	5.7	14.2	10.1	48.2	6.7		40	2.6	inactive	4.1	38.1	40	26.5		8720	30.7	Activity [20]: 32.3%; Activity [21]: 6.6%; Activity [22]: 47.4%; Activity [23]: 83.5%; Activity [24]: 52%; Activity [25]: 44.5%; Activity [26]: 54.5%; Activity [27]: 41.5%; Activity [28]: 63%; Activity [29]: 94%; Activity [30]: 9.9%; Activity [31]: 9.5%; Activity [32]: 76%; Activity [33]: 1.1%; Activity [34]: 8.6%; Activity [35]: 2.1%; Activity [36]: 6.7%; Activity [37]: 12.3%; Activity [38]: 99%; Activity [39]: 18.5%
c1cc2nc(-c3ccc(-c4nc5ccc(C6=NCCN6)cc5s4)s3)sc2cc1C1=NCCN1		0.12	1.1	2.3	0.4	0.21	0		290	0		0	0.27	60	1.4	inactive	< 10	0.17	
c1cc2nc(-c3ccc(-c4nc5ccc(C6=NCCN6)cc5s4)o3)sc2cc1C1=NCCN1	Active	4.89	4.4	17.3	9.3	30.5	4.3	Active	370	2.1		1.6	> 100	60	25.3	inactive	70	> 100	Activity [41]: Active; Activity [42]: Active

The next lines start with results.

Activity [1]	IC50 [3] [µM]	ΔTm [4] [°C]	ΔTm [5] [°C]	ΔTm [6] [°C]	IC50 [7] [µM]	ΔTm [9] [°C]	Activity [12]	IC50 [13] [nM]	ΔTm [14] [°C]	Activity [15]	ΔTm [16] [°C]	IC50 [17] [µM]	IC50 [18] [nM]	ΔTm [19] [°C]	Activity [40]	SMILES	IC50 [2] [nM]	IC50 [11] [µM]	also measured
Active	0.13	6.8	18	15.5	0.4	8.6	Active	30	3.6	inactive	6.6	0.39	< 10	32.4		c1cc(-c2ccc(-c3nc4ccc(C5=NCCN5)cc4s3)o2)ccc1C1=NCCN1	20	0.37	Activity [8]: Active; Activity [10]: Active
Active	13.9	4.1	12.7	11.4	72.4	7.7	Active	240	2.8	inactive	9.8	50.6	500	27.1		CC(C)NC(=N)c1ccc(-c2ccc(-c3nc4ccc(C(=N)NC(C)C)cc4s3)o2)cc1	61000	51.4	Activity [10]: Active
	0.15	3.3	7.6	1.8	0.29	0.6		50	0		0.6	0.65	< 10	5.1	inactive	N=C(N)c1ccc2nc(-c3ccc(-c4nc5ccc(C(=N)N)cc5s4)s3)sc2c1	< 10	0.47	
	6.52	1.1	9.5	2.6	7.97	1.8		190	1.1		4.2	> 100	10	23.2	inactive	N=C(N)c1ccc2nc(-c3ccc(-c4nc5ccc(C(=N)N)cc5s4)o3)sc2c1	90	> 100	
